High-throughput results deposited in PubChem by several laboratories.
Rows were chosen to be rich in hits. Some 1.8% of all compounds tested hit in one or more screens of this group.
Dynein transport: blocks dynein driven cargo transport along microtubules; 3617.4 mouse cells, GR-EGFP nuclear translocation imaging; test concentration mostly 20 µM; stimulated with dexamethasone, 1 µM; stronger effect = lower value; z-score, hits read low; 220,000 tested, 0.47% active; AID 1381;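 active = plate z-score of nuclear minus cytoplasmic receptor signal below a set negative limit, without overly bright fluorescence or cell loss, cut at about -3.5 in these data, passing the limit was not always enough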;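 note: z-score of nuclear minus cytoplasmic ring GR-EGFP intensity difference per well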
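Buffer or medium: tetracycline-free induction medium containing charcoal-stripped FBS / Reagent: dexamethasone agonist, 1.0 µM final, for 30 min / Technique: automated 10x imaging of fixed Hoechst-stained cells / Times: induction 48 h, compound 1 h, agonist 30 min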
HSV replic up: HSV replication enhancement; maximum fold increase; HSV replication augmentation in cells, fold increase; AID 1956; 220,000 tested, 0.005% active; in the data active = maximum fold increase above about 1.5; inconclusive = no clear call, values can overlap the other calls; tested in PC3 cells
Furin inhibitor: inhibitors of human furin; inhibition, % at 20 µM or 30 µM; purified furin, fluorogenic substrate cleavage; P09958; 220,000 tested, 0.061% active; in the data active = inhibition above about 25%
Target sequence (P09958 108-714 limits assumed): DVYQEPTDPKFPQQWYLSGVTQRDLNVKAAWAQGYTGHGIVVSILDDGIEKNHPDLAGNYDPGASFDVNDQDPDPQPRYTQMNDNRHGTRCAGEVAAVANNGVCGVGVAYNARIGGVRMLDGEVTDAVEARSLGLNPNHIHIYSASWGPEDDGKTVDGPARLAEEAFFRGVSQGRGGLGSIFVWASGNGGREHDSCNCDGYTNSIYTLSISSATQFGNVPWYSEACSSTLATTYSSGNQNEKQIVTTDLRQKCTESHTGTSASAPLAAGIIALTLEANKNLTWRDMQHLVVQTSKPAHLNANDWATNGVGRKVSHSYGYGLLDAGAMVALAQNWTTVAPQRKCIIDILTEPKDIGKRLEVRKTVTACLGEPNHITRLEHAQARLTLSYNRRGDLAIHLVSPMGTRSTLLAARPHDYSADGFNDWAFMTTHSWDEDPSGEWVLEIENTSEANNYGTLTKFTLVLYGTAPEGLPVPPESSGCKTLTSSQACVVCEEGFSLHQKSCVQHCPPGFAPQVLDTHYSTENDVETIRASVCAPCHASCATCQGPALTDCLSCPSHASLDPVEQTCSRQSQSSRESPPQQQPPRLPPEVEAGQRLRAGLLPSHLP
TNF death inh: blocks TNF-alpha induced death of Jurkat FADD-/- cells; activation (protection from cell death), % at 10 µM; 220,000 tested, 0.068% active; Jurkat FADD-/- TNF necroptosis rescue, ATP luminescence, 24 h; 0 = TNF only, 100 = no-TNF cells; AID 463075;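 active = activation, meaning protection from cell death, of at least 50% relative to plate controls; inactive = activation below 50%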;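 note: necroptosis triggered by 40 ng/mL TNF-alpha added together with compound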
Autophagy HCS: autophagy modulation, high-content screen; 190,000 tested, 0.98% active; MEF GFP-LC3 puncta imaging; test concentration mostly 10 µM; calls only at 10 µM (by protocol);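 active = percentage of spot-positive cells more than 3 SD above its plate mean, without a fluorescence outlier flag or 80% toxicity; inconclusive = no clear call, values can overlap the other calls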
zVAD death inh: blocks zVAD induced death of L929 cells. L929 zVAD necroptosis rescue, ATP luminescence, 24 h; with zVAD 60 µM. AID 1377. 220,000 tested, 0.38% active. viability rescue, % at 10 µM;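 active = activation, scaled between plate controls, above about 75%, limit read from the data; inactive = activation under that limit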
Each line names hits and unclear results; the compound was inactive in the other large screens.

O=C(Nc1ncccn1)c1cc([N+](=O)[O-])cc([N+](=O)[O-])c1	none
CCCN1CNC(=S)N(CC2CCCO2)C1 (stereo not given)	none
O=C(c1cccs1)N1N=C(c2ccccc2)CC1c1ccccc1O (stereo not given)	none
Cn1nc(C(F)(F)F)c(C(=O)Nc2ccc(Cl)cc2)c1Cl	none
Cc1ccc(CN2C(=O)c3ccccc3NC23CCN(Cc2ccccc2)CC3)cc1	Autophagy HCS active
O=[N+]([O-])c1ccc(Oc2ccc(F)cc2)c2ccncc12	none
Cc1c(Br)cc(C(=O)OC2CCN(C)CC2)c(C)c1C	Autophagy HCS active
COC(C(=O)Nc1ccc(Br)cc1F)c1ccccc1 (stereo not given)	TNF death inh 91
CC(CCc1ccccc1)NC(=O)CSc1ccccc1 (stereo not given)	Autophagy HCS active
CCN(CC)c1ccc(CNc2nc3ccccc3n2C(C)C)cc1	none (no result: Autophagy HCS)
O=[N+]([O-])c1cc(-c2cnc3ccccc3n2)ccc1Oc1ccc(Cl)cc1	Autophagy HCS active
Cc1ccccc1N1CCN(C(=O)c2ccccc2NC(=O)c2ccccc2C(=O)O)CC1	none
O=C(C1CCN(Cc2ccccc2)CC1)N1CCN(C/C=C/c2ccccc2)CC1	Autophagy HCS active
O=C(c1ccco1)N1CCN(C(=O)N2c3ccccc3Sc3ccccc32)CC1	Autophagy HCS active
CC1(C(=O)NCCN2CCOCC2)C=CCN1C(=O)c1ccccc1 (stereo not given)	Autophagy HCS active
CCCn1cnc2c(cnn2-c2ccc(F)cc2)c1=O	Autophagy HCS active
CCn1ncc(C2=NOC(C(=O)NCC(C)C)C2)c1C (stereo not given)	none
COCCN(C(=O)CCC(=O)Nc1cc(C)on1)C(C(=O)NC1CCCC1)c1ccccc1C (stereo not given)	none
OCCNCC(O)Cn1c2ccccc2c2ccccc21 (stereo not given)	Autophagy HCS active
COc1ccc2c(c1)NC(c1cc(Cl)cc(Cl)c1O)c1cccn1-2 (stereo not given)	Autophagy HCS active
O=C(COC(=O)c1cc(S(=O)(=O)N2CCCCC2)ccc1N1CCOCC1)NC1CCS(=O)(=O)C1 (stereo not given)	none
CC(=O)Oc1ccc2c(c1)Oc1cc(OC(C)=O)ccc1C21OC(=O)c2ccccc21	Dynein transport -4.7, HSV replic up inconclusive
NNc1ncnc2sc3c(c12)CCC3	none
Cc1ccc(C2=NN(C(=O)c3cccs3)C(c3ccccc3O)C2)cc1 (stereo not given)	Autophagy HCS active
C=C1C(=O)O[C@@H]2C[C@@H](C)[C@@H]3C=CC(=O)[C@@]3(C)[C@@H](OC(C)=O)[C@H]12	Dynein transport -3.6, zVAD death inh 130 (no result: Autophagy HCS)
COc1ccc(C)cc1N1C(=N)/C(=C2/Nc3ccccc3S2)C(c2ccccc2)C1=O (stereo not given)	Dynein transport -3.55 (no result: zVAD death inh)
CCN(CCCNC(=O)CN1C(=O)COc2ccccc21)c1ccccc1	none
Cc1oc(C)c2c(=O)ccc3c(c12)OC(N)=C(C#N)C3c1ccccc1 (stereo not given)	Autophagy HCS active
COc1ccc(OC)c(CN2C(=O)c3ccccc3C2C(=O)NCc2cccnc2)c1 (stereo not given)	none
C[C@H](NC(=O)OC(C)(C)C)C(=O)N/N=C/c1ccc2nccnc2c1	none (no result: Autophagy HCS)
N#C/C(=C\N1CCN(Cc2ccc3c(c2)OCO3)CC1)c1nc2ccccc2s1	Autophagy HCS active
COc1cc(/C=N/NC(=O)c2csc3c2CCCC3)cc(OC)c1O	none
Cc1ccc(S(=O)(=O)NCCCNC(=O)N2CCOCC2)cc1	Autophagy HCS active
CC(C)C1N(C(N)=S)N=CC1(C)C (stereo not given)	none (no result: Autophagy HCS)
O=C(CSc1nnc(CCc2nc3ccccc3[nH]2)n1-c1ccccc1)NCc1ccco1	Autophagy HCS active
Cc1ccc(Nc2c(N)c(=O)oc3ccccc23)cc1	Autophagy HCS active
COc1ccc(C2NC(c3ccc(OC)cc3OC)C(C)C(=O)C2C)c(OC)c1 (stereo not given)	none
COc1ccc(-n2c(=O)c(NC(=O)c3ccccc3)c3n(c2=S)CCCCC3)cc1	Autophagy HCS active
Cn1nc([N+](=O)[O-])c(C(C#N)c2ccccn2)c(Cl)c1=O (stereo not given)	Dynein transport -5.88
Cc1ccc(NC(=O)C2(c3ccccc3)CCOCC2)c([N+](=O)[O-])c1	none
O=C1NC(=O)/C(=C/c2cccc([N+](=O)[O-])c2)N1	none (no result: Autophagy HCS)
COc1ccc(/C=N/NC(=O)c2cccnc2)cc1Cn1nc([N+](=O)[O-])c(Br)c1C	Autophagy HCS active
O=[N+]([O-])c1ccc(N/N=C\c2ccccc2OCc2ccccc2)cc1	Autophagy HCS active
CCS(=O)(=O)c1ccc(O)c(NC(=O)CC2(CC(=O)O)CCCC2)c1	none (no result: Autophagy HCS)
O=C(COC(=O)CNC(=O)C1CCCCC1)Nc1ccc(Cl)cc1F	none
COc1ccc(OC)c(-c2c(C#N)c(N)nc3c2c(=O)nc2sccn23)c1	Autophagy HCS active
O=C1C=C(O)c2cccc(O)c2C1=O	none (no result: Autophagy HCS)
COc1ccc(N(CC(=O)Nc2ccc3c(c2)OCO3)S(=O)(=O)c2ccc(F)cc2)cc1	Autophagy HCS active
O=C(CSCCN1C(=O)c2ccccc2C1=O)Nc1ccc2ccccc2c1	none
CC(CCc1ccccc1)NC(=O)CSc1cccc[n+]1[O-] (stereo not given)	none
Cc1cc2nc(CS(=O)(=O)c3ccccc3)cc(=O)n2[nH]1	none
Cn1cccc1Cc1nnc(SCC(=O)Nc2cccc(F)c2)n1CCc1ccccc1	Autophagy HCS active
CN(C(=O)c1ccc(COc2ccccc2Br)o1)c1ccccc1	none
COCCCN1C(=O)c2[nH]nc(-c3ccccc3O)c2C1c1cccc(Cl)c1 (stereo not given)	Autophagy HCS active
CCOc1ccc(-n2nc3c(-n4ncc(C#N)c4N)nnc(C)c3c2C)cc1	none (no result: HSV replic up)
COc1cc(OC)c(OC)cc1/C=N/NC(=O)CCc1c(C)n[nH]c1C	none (no result: Autophagy HCS)
CCC(Br)C(=O)Nc1ccc(OC)cc1 (stereo not given)	none
COc1cccc(NC(=O)c2ccc(NCCCN3CC(C)CC(C)C3)c([N+](=O)[O-])c2)c1 (stereo not given)	Autophagy HCS active
CC1CCc2cccc3c2N1c1cc(C#N)c(C#N)cc1O3 (stereo not given)	Autophagy HCS active
CC1=CC(=O)c2c(O)ccc(O)c2C1=O	Dynein transport -3.93
C=CCc1cc(C)ccc1OCCOCCn1ccnc1	none
O=C(NCC1CCCO1)c1cc(S(=O)(=O)N2CCCC2)c(Cl)cc1Cl (stereo not given)	none
CCOc1ccc2nc(NC(=S)N(C)C)sc2c1	Autophagy HCS active
CCOc1ccc(N2C(=O)/C(=C/c3cccs3)N(CC(=O)OC)C2=S)cc1	none
Cc1cccc(C(=O)NNC(=O)c2ccco2)c1	none
COc1ccc(N2CCN(C(=O)Cn3cnc4c(cnn4-c4ccc(C)cc4)c3=O)CC2)cc1	Autophagy HCS active
